Measurements from different studies.
Protocols differ between the studies behind these lines. pIC50: −log10 of the molar value.
Cell line: A549
Observed: cell growth or viability

| Structure (SMILES) | technique | time | pIC50 |
| --- | --- | --- | --- |
| CC(C)C[C@H](NC(=O)[C@H](CC(C)C)NC(=O)[C@H](CCCCN)NC(=O)[C@H](CCCCN)NC(=O)[C@H](Cc1ccccc1)NC(=O)[C@H](CC(C)C)NC(=O)[C@H](CCCCN)NC(=O)[C@H](CCCCN)NC(=O)[C@H](CC(C)C)NC(=O)[C@H](CC(C)C)NC(=O)[C@H](CCCCN)NC(=O)[C@@H](N)CCCNC(=N)N)C(=O)N[C@@H](CCCCN)C(N)=O | MTT | 24 h | 4.70 |
| CC(C)C[C@H](NC(=O)[C@H](CO)NC(=O)[C@H](CO)NC(=O)CNC(=O)[C@@H]1CCCN1C(=O)[C@H](Cc1ccc(O)cc1)NC(=O)[C@H](CC(C)C)NC(=O)[C@H](CO)NC(=O)[C@H](CS)NC(=O)[C@H](CC(C)C)NC(=O)[C@@H](N)CC(C)C)C(=O)O | MTT | 72 h | < 4.00 |
| CC(C)C[C@H](NC(=O)[C@H](CCCCN)NC(=O)CN)C(=O)N[C@@H](C)C(=O)N[C@@H](CCCCN)C(=O)N[C@@H](CCCCN)C(=O)N[C@@H](CC(C)C)C(=O)N[C@@H](Cc1ccccc1)C(=O)N[C@@H](CCCCN)C(=O)N[C@@H](CCCCN)C(=O)N[C@@H](CC(C)C)C(=O)N[C@@H](CCCCN)C(=O)N[C@@H](Cc1ccc(O)cc1)C(N)=O | MTT | 24 h | 3.45 |
| N.N.[Cl][Pt][Cl] | – | – | 5.92 |
| CC[C@@]1(O)C(=O)OCc2c1cc1n(c2=O)Cc2cc3ccccc3nc2-1 | SRB | 48 h | 7.22 |
| [C-]#[O+].[C-]#[O+].[C-]#[O+].[C-]#[O+].[C-]#[O+].[C-]#[O+].[C-]#[O+].[C-]#[O+].[C-]#[O+].[C-]#[O+].[Mn].[Mn] | MTT | 48 h | 4.68 |
| CC1=CC(=O)c2c(O)cccc2C1=O | MTT | – | 4.87 |
| CC(C)[C@@H]1NC(=O)[C@@H](CCCNC(=N)N)NC(=O)[C@H]([C@@H](C)O)NC(=O)[C@@H](CCN)NC(=O)[C@H](Cc2ccccc2)NC(=O)[C@@H](Cc2ccccc2)NC1=O | ATP luminescence | – | < 4.00 |
| N.N.O=C([O-])C1(C(=O)[O-])CCC1.[Pt+2] | MTT | 48 h | 3.71 |
| C[C@H](NC(=O)[C@H](Cc1c[nH]cn1)NC(=O)[C@H](Cc1c[nH]c2ccccc12)NC(=O)[C@H](CCCCN)NC(=O)[C@H](Cc1c[nH]c2ccccc12)NC(=O)[C@H](Cc1c[nH]c2ccccc12)NC(=O)[C@H](CCCNC(=N)N)NC(=O)[C@H](Cc1c[nH]c2ccccc12)NC(=O)[C@H](Cc1c[nH]cn1)NC(=O)[C@@H](N)CCCNC(=N)N)C(=O)N[C@@H](CCCNC(=N)N)C(=O)N[C@@H](Cc1c[nH]c2ccccc12)C(=O)N[C@@H](Cc1c[nH]c2ccccc12)C(N)=O | MTT | 24 h | 4.31 |
| O=C1c2ccccc2-c2c3c(cc4ccnc1c24)OCO3 | MTT | 75 h | 4.70 |
